Measured values collected from several papers.
Each line is one published result; the experiments were not run side by side.
Target: Mitogen-activated protein kinase kinase kinase 3 (MAP3K3, Homo sapiens, UniProt Q99759)
One construct used (Q99759 1-626): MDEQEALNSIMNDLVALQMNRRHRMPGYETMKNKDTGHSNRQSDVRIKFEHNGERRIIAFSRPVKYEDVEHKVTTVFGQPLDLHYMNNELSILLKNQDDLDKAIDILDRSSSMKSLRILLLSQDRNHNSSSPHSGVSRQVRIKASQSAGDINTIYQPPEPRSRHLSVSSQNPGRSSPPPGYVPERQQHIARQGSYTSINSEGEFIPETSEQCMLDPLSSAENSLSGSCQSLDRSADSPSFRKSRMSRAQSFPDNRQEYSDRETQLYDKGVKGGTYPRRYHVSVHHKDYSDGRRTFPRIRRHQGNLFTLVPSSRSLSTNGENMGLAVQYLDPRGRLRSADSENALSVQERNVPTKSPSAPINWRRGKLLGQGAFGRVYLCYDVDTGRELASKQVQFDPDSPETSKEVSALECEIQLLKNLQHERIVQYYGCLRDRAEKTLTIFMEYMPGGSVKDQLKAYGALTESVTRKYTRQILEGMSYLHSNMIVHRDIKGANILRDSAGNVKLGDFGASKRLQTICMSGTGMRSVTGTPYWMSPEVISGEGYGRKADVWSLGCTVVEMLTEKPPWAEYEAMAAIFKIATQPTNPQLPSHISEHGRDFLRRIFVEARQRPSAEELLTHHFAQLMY

| Compound | read-out | action | method | tested at | measurement | result |
| --- | --- | --- | --- | --- | --- | --- |
| O=C(Nc1cnn(-c2csc(C(=O)NC3COC3)c2)c1)Nc1c(F)cccc1Cl | enzyme activity | inhibitor |  | 5 µM | remaining activity | 81.9% |
| Cc1nc(C2CCN(C(=O)c3ccc(OC(F)(F)F)cc3N)CC2)c2ncc(N3CCN(C)CC3)cc2n1 | cell-free assay |  | competition with immobilised ligand | 1 µM | remaining binding | 92% |
| Cc1ccc(C(=O)Nc2ccc(CN3CCN(C)CC3)c(C(F)(F)F)c2)cc1C#Cc1cnc2cccnn12 | enzyme activity | inhibitor |  | 23.5 nM | remaining activity | 34% |
| CN1CC(Oc2cnc(C#N)cc2-c2ccn3nc(NC(=O)C4CC4)cc3c2)C1 | enzyme activity | inhibitor |  | 1 µM | inhibition | 3% |
| CN(c1ccnc(CNc2nc(Nc3ccc4c(c3)CC(=O)N4)ncc2C(F)(F)F)n1)S(C)(=O)=O | cell-free assay |  | competition with immobilised ligand | 1 µM | remaining binding | 44% |
| CS(=O)(=O)CCNCc1ccc(-c2ccc3ncnc(Nc4ccc(OCc5cccc(F)c5)c(Cl)c4)c3c2)o1 | cell-free assay |  |  | 0.5 µM | remaining signal | 110% |
| O=C(NCc1ncc(C(F)(F)F)cc1Cl)c1ccc2c(c1)C1(CCS(=O)(=O)CC1)[C@H](C1CC1)N2S(=O)(=O)c1ccc(F)cc1 | cell-free assay |  | competition with immobilised ligand | 1 µM | remaining binding | 74% |
| CCOc1cc(-c2nncn2C)ccc1Nc1ncc2cc(C)nc(NCC(C)(C)C)c2n1 | cell-free assay |  | TR-FRET | 1 µM | inhibition | ≤ 15% |
| CC(C)(O)[C@H]1CC[C@H](Nc2ccc3ncc(-c4cccc(C(F)(F)F)c4)n3n2)CC1 | enzyme activity | inhibitor |  | 1 µM | remaining activity | 92.2% |
| COc1ccc(F)cc1C(=O)NCc1ccc(-c2nn([C@@H](C)C(F)(F)F)c(N)c2C(N)=O)cc1 | target engagement in cells | inhibitor | chemoproteomics | 10 nM | inhibition | 4.7% |
| CC(C)(C)c1nc2c(s1)c1nc(N)ncc1c1ccc(NS(=O)(=O)c3c(F)cccc3F)c(F)c12 | enzyme activity | inhibitor | radiometric | 1 µM | remaining activity | 117% |
| Cc1ccc(NC(=O)c2ccc(CN3CCN(C)CC3)cc2)cc1Nc1nc(-c2cccnc2)cs1 | cell-free assay |  |  | 0.5 µM | remaining signal | 108% |
| C[C@@H]1CN(c2cc(-c3n[nH]c4ccc(OC5(C)CC5)cc34)ncn2)C[C@H](C)O1 | cell-free assay |  | competition with immobilised ligand | 0.1 µM | remaining binding | 64% |
| Cc1sc(C(=O)NC2COC2)cc1-n1cc(NC(=O)Nc2c(F)cccc2Cl)cn1 | enzyme activity | inhibitor |  | 10 µM | remaining activity | 113% |
| O=C(NS(=O)(=O)c1ccc(NCC2CCOCC2)c([N+](=O)[O-])c1)c1ccc(N2CCN(Cc3ccc(C(F)(F)F)cc3-c3ccc(Cl)cc3)CC2)cc1Oc1cnc2[nH]ccc2c1 | cell-free assay |  | competition with immobilised ligand | 1 µM | remaining binding | 82% |
| O=C1Nc2ccc(Cl)cc2C1=Cc1cc(Cl)c(O)c(Cl)c1 | cell-free assay |  |  | 0.5 µM | remaining signal | 101% |
